# Screening data deposited in PubChem BioAssay by The Scripps Research Institute Molecular Screening Center.
# OX1R antag-1 – OX1R (HCRTR1) antagonists, primary screen, fluorescence, CHO/OX1R cells, Fluo-8 calcium, orexin A; inhibition, % at 5 µM; AID 434989, 2010; Orexin/Hypocretin receptor type 1 (Homo sapiens), O43613; 330,000 compounds, 0.43% hits; Fluo-8 calcium fluorescence;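 active = inhibition above its plate's threshold, mean inhibition of all tested compounds on the plate plus 3 SD, cut at about 37% in these data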;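 note: 0% = orexin A challenge wells and 100% = SB-334867-A antagonist wells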
# CHO parental Ca – ATP-evoked calcium signal inhibitors, parental CHO, primary screen, counter-screen for OX1R antagonist project, cell-based, fluorescence, Fluo-8 calcium dye; AID 463079, 2010; 330,000 compounds, 0.63% hits; parental CHO-K1, ATP-induced calcium, Fluo-8 fluorescence; inhibition, % at 5.6 µM;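 active = inhibition above that plate's mean sample inhibition plus 3 SD, cut at about 26% in these data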;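 note: 0% = ATP-challenged DMSO wells and 100% = DMSO wells without ATP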
#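 material = parental CHO cells | also added = ATP as calcium-mobilizing challenge | dosing = single point at 5.6 µM | detection = intracellular calcium via Fluo-8 no-wash fluorescent dye | read-out = % inhibition | benchmarks = low control ATP plus DMSO, high control DMSO only | repeats = one well per compound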
# TAAR1 agonist – human TAAR1 agonists, primary screen, Fluo-8 calcium fluorescence, CHO RD-HGA16 cells | vehicle wells 0%, saturating PEA agonist 100% | activation, % at 3 µM | 360,000 compounds, 0.99% hits | AID 624467, 2012;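 active = activation above the mean activation of all test compounds in the run plus 3 SD, cut at about 38% in these data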
# Target sequence (Q96RJ0 whole entry, looked up): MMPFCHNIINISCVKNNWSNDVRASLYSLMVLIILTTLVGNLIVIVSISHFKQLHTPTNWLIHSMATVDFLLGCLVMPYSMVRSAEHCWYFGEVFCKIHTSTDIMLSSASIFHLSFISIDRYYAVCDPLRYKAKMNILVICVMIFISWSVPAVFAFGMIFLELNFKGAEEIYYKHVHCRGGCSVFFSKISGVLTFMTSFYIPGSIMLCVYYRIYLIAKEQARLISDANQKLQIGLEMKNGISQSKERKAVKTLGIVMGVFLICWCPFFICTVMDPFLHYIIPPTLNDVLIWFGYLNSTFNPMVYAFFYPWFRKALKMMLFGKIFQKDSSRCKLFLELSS
#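 System: CHO RD-HGA16 cells carrying human TAAR1 plus Gα16; Incubation: 17-24 h seeding, 75 min 37 °C dye, 30 min RT; Measured by: Fluo-8 fluorescence, 5 s baseline then 140 s kinetic read; Control set: DMSO and PEA EC100; Replication: single well for each compound.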
# GPR7 antag – GPR7 receptor antagonists, primary screen, cell-based, fluorescence, single concentration; GPR7-expressing cells, fluorescence antagonist assay; inhibition, % at 4.4 µM; 290,000 compounds, 1.1% hits; AID 1861, 2009; in the data active = inhibition above about 16%, passing the limit was not always enough;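 note: cells stimulated with the agonist NPW; 0% = agonist with vehicle and 100% = vehicle without agonist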
# Target sequence (P48145 whole entry, looked up): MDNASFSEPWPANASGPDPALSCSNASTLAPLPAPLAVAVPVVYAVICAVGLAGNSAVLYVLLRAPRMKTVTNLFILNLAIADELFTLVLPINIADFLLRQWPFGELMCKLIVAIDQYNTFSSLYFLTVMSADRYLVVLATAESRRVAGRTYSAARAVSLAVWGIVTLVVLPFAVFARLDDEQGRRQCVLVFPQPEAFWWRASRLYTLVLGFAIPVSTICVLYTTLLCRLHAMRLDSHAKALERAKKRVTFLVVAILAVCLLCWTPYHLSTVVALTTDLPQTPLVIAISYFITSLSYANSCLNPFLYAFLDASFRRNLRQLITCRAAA
# OX1R antag-2 – antagonists of human orexin 1 receptor (OX1R) | Orexin/Hypocretin receptor type 1 (Homo sapiens), O43613 | OX1R-expressing cells, FRET antagonist read-out | inhibition, % at 6.6 µM | 330,000 compounds, 1.8% hits | AID 485270, 2010; in the data active = inhibition mostly above about 38%, no sharp cut-off; inactive = mostly below about 40%;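 note: 0% = agonist challenge alone and 100% = reference antagonist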
# TAAR1 antagonist – human TAAR1 antagonists, primary screen, Fluo-8 calcium fluorescence, CHO RD-HGA16 cells; inhibition, % at 3 µM; antagonist; Trace amine-associated receptor 1 (Homo sapiens), Q96RJ0; 360,000 compounds, 1.5% hits;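 active = inhibition above a per-plate cutoff, the mean inhibition of test compounds on that plate plus 3 SD, cut at about 49% in these data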;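 note: 0% = DMSO plus EC80 beta-PEA response and 100% = DMSO alone without agonist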
#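 test system = CHO RD-HGA16 cells bearing hTAAR1 | replication = singlicate | controls = DMSO-only wells and EC80 β-PEA-stimulated wells | reagent = EC80 β-phenethylamine stimulus | read-out basis = percent inhibition of PEA-evoked calcium signal, max/basal emission ratio | schedule = seeding 17-24 h prior, 75-min 37 °C, 30-min RT dye loading | signal = kinetic Fluo-8 calcium fluorescence measurement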
# OX1R Fluo8 conf – OX1R (HCRTR1) antagonists, confirmation, fluorescence, CHO/OX1R cells, Fluo-8 calcium, orexin A | orexin A calcium Fluo-8 fluorescence | inhibition, % at 5 µM | shares compounds with OX1R antag-1 | 1,100 compounds, 38% hits | AID 492963, 2010; in the data active = inhibition above about 29%;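 note: 0% = agonist challenge alone and 100% = reference antagonist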
# CHO Ca triplic – ATP-evoked calcium inhibition in parental CHO, counter-screen for OX1R antagonist project, cell-based, fluorescence, CHO-K1, triplicate. shares compounds with OX1R antag-1. ATP-induced calcium, Fluo-8 fluorescence. inhibition, % at 5.6 µM. 1,100 compounds, 9.3% hits. AID 492965, 2010;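 active = inhibition above a per-plate limit, the mean inhibition of that plate's test compounds plus 3 SD, cut at about 25% in these data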;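 note: 0% = ATP challenge with DMSO and 100% = DMSO without ATP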
# The depositor's hits bear a star; / = not tested or not shown. Sampled rows, rich in hits. Any-hit rate of the full collection: about 4.6%.
SMILES,OX1R antag-1,CHO parental Ca,TAAR1 agonist,GPR7 antag,OX1R antag-2,TAAR1 antagonist,OX1R Fluo8 conf,CHO Ca triplic
COC(=O)c1sc2nc(C)cc(C)c2c1N,-9,-10,3,-2,16,2,/,/
CCCCCCCCn1c(=O)c(C(=O)OC)c(N)c2ccccc21,25,-4,11,-8,26,16,19,35*
CC1(c2ccccc2)NC(=O)N(CC(=O)Nc2ccc(S(=O)(=O)Nc3ncccn3)cc2)C1=O (configuration not stated),-8,0,0,/,6,-7,/,/
CC(=O)Nc1ccc(-c2nnc(SCC(=O)Nc3ccc4c(c3)oc3ccccc34)n2C)cc1,25,12,1,14,13,-6,-1,-2
Cc1cc(NC(=O)CN(C)CC(=O)Nc2ccc(Cl)c(C(F)(F)F)c2)no1,40*,-10,41*,/,12,-12,3,0
CCc1nnc(NC(=O)CCC(=O)N2CCN(CCc3ccccc3)CC2)s1,-20,-12,4,/,5,-41,/,/
Cc1c(Cl)c([N+](=O)[O-])nn1Cc1ccc(C(=O)N/N=C\c2ccccn2)o1,-20,20,7,-9,18,-18,/,/
O=C(O)CN(Cc1ccccc1)S(=O)(=O)c1ccc2c(c1)OCCO2,39,-5,2,-5,33,0,3,5
O=C(CSc1ccc2ccccc2c1Br)Nc1cccc(S(=O)(=O)NC2=NCCCCC2)c1,30,-2,2,-2,36,-4,17,-15
C(=C\c1ccccc1)/CN1CCN(c2ncnc3c2oc2ccccc23)CC1,48*,16,7,-10,29,19,21,57*
CC(=O)c1c(C)[nH]c(C(=O)Nc2ccc(C)cc2Br)c1C,-52,-14,7,-5,18,-1,/,/
CCCCCCN1CCN(C2CN(Cc3cn(Cc4ccccc4)nn3)S(=O)(=O)C2)CC1 (configuration not stated),/,/,0,/,/,-18,/,/
CCOc1ccc(NS(=O)(=O)c2cc(OC)ccc2OC)cc1,-8,-6,8,-7,7,-19,/,/
C=CCNC(=S)NC(=O)c1oc2ccccc2c1C,40,5,3,-14,21,3,38*,-13
O=C1N[C@@H](Cc2ccccc2)COC(=O)[C@H](Cc2ccc(F)cc2)C/C=C\C[C@H]1CC(=O)N(CCO)Cc1ccccc1,8,-30,7,/,2,33,/,/
O=C(CNC(=O)c1ccccc1Br)N/N=C/c1cccs1,-14,2,36,-6,-2,-19,/,/
COc1ccc(CN2C(=O)NC(C)(c3ccc(C)cc3)C2=O)cc1F (configuration not stated),56*,-20,6,5,8,-6,-1,2
NS(=O)(=O)c1ccc(NC(=O)COC(=O)C23CC4CC(CC(C4)C2)C3)cc1,2,5,5,-1,3,7,/,/
Oc1cc(Nc2ccccc2)cc2cccnc12,6,2,7,/,27,5,/,/
O=C(Nc1ncn[nH]1)c1ccc(Cl)c(S(=O)(=O)N2CCCCCC2)c1,29,-3,2,-4,12,-4,1,7
COc1ccc(/C=C2\SC(=O)NC2=S)cc1OC,42,24,3,6,42,18,3,-2
C[C@@H](CO)NC(=O)c1[nH]cnc1C(=O)Nc1ccccc1,/,/,3,/,/,-7,/,/
CC(=O)N1C[C@H]2CON(C)[C@H]2C[C@H]1c1ccc(-c2ccc(C#N)cc2)cc1,/,/,5,/,/,0,/,/
CC(NC(=O)COC(=O)c1ccc([N+](=O)[O-])o1)c1ccccc1 (configuration not stated),-16,-7,5,/,33,-20,/,/
Cc1c(C)c2c(OCC(=O)NCc3ccco3)cc3c(c2oc1=O)CCC(C)(C)O3,-38,-18,0,1,18,-21,/,/
SMILES,OX1R antag-1,CHO parental Ca,TAAR1 agonist,GPR7 antag,OX1R antag-2,TAAR1 antagonist,OX1R Fluo8 conf,CHO Ca triplic
C=CCN(CC=C)C(=O)CN1C(=O)NC(c2ccccc2)(c2ccccc2)C1=O,-36,-23,11,-12,8,-15,/,/
COc1ccc(-n2c(=S)[nH]c3cc(C(=O)Nc4ccc(C)c(F)c4)ccc3c2=O)c(OC)c1,21,15,5,13,44,13,16,15
C[C@@H]1CN([C@@H](C)CO)C(=O)CCCn2nncc2CO[C@H]1CN(C)S(=O)(=O)c1ccc(F)cc1,/,/,3,/,/,-4,/,/
CN(C)c1nc(N)nc2c1ncn2C1OC(CO)CC1O (configuration not stated),/,/,2,/,/,-18,/,/
COC(=O)c1ccc(C)c(NC(=O)CCSc2ccc(Cl)cc2)c1,-28,-27,10,-1,25,7,/,/
C[C@@H]1CN([C@@H](C)CO)C(=O)CCCn2cc(nn2)CO[C@H]1CN(C)C(=O)C1CCCCC1,/,/,3,/,/,-7,/,/
C=CCN1C(=O)c2n[nH]c(C(C)C)c2C1c1ccc2c(c1)OCO2 (configuration not stated),/,/,0,/,/,-18,/,/
Cc1cccc(NC(=S)NCc2ccccc2Cl)c1C,66*,-5,4,2,36,-9,-9,-11
Cc1ccccc1-c1cccc2[nH]c3c(c12)CCN1C(=O)[C@H]2[C@H](C)ON(C)[C@H]2C[C@@H]31,/,/,10,/,/,18,/,/
O=C(N/N=C/c1cc2c(cc1Br)OCO2)c1ccccn1,-26,-30,-1,-3,2,-4,/,/
O=[N+]([O-])c1ccc(Nc2ccc3ccccc3c2)nc1,46*,0,-2,1,35,25,22,4
CCc1nccn1S(=O)(=O)c1ccc2ccc(C)cc2c1,56*,-11,7,-7,16,-11,4,3
CCCn1c(O)c(N=NC(=O)c2ccco2)c2ccccc21,-43,-27,8,-7,36,7,/,/
